16 compounds from ChEMBL document CHEMBL2069230, “Synthesis, biological evaluation, and docking studies of 3-(substituted)-aryl-5-(9-methyl-3-carbazole)-1H-2-pyrazolines as potent anti-inflammatory and antioxidant agents” (Bioorg Med Chem Lett, 2012) can be followed below.

For series [1], the target named is Prostaglandin G/H synthase 1 (Homo sapiens) (UniProt P23219). In words: Inhibition of COX1 peroxidase activity assessed as formation of TMPD at 100 uM by colorimetric analysis. The method, boiled down:
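COX-1 peroxidase activity: assay buffer, heme and enzyme with sample (0.1 mM); oxidized TMPD appearance monitored colorimetrically at 590 nm.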

For a further series, the species on record is Homo sapiens. In words: Selectivity ratio of inhibition of COX2 to inhibition of COX1.
In series [2] the test system is Mus musculus. In words: Antiinflammatory activity in AKR mouse assessed as inhibition of carrageenan-induced paw edema at 0.01 mmol/kg dosed intradermally after 3.5 hrs relative to vehicle-treated control. The format is functional. The method, boiled down: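 Edema induced in right hind paw of AKR mice (both sexes, pregnant females excluded, fasted during experiment) by intradermal 0.05 mL of 2% carrageenin in water; 6–10 animals per group. Paw weight increase, injected vs uninjected paw, compared with water-treated controls as percent edema inhibition; experiments in duplicate, mean of two.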
Background: In the carrageenan paw model, swelling and tenderness develop within hours.

For series [3], the system named is Radical scavenging activity. In words: Antioxidant activity assessed as DPPH radical scavenging activity at 100 uM after 20 mins by spectrophotometry. The format is functional. The method, boiled down:
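Test solution (0.1 mM) mixed with an equal quantity of 0.1 mM DPPH in ethanol; 20 min at room temperature, then DPPH reduction read as absorbance at 517 nm. Ascorbic acid (0.1 mM) as reference.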

The nature of series [4]: Antioxidant activity assessed as superoxide radical scavenging activity at 100 uM after 5 mins by NBT reduction assay. The series is classed as functional. The method, boiled down: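 Superoxide generated in Tris-HCl (100 mM, pH 7.4) with NBT (300 µM), NADH (936 µM) and sample (0.1 mM); NBT reduction read after 5 min at room temperature as absorbance at 560 nm. Ascorbic acid (0.1 mM) reference.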

Series [5] can be described thus: Antioxidant activity assessed as H2O2-induced hydroxyl radical scavenging activity at 100 uM after 5 mins by spectrophotometry. The format is functional. The method, boiled down: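 Mixture of FeCl2 (1 mM), 1,10-phenanthroline (1 mM), phosphate buffer (0.2 M, pH 7.8), H2O2 (0.17 M) and sample (0.1 mM); reaction started with H2O2, 5 min at room temperature, absorbance at 560 nm. Ascorbic acid (0.1 mM) reference.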

Series [6] concerns Mus musculus. In words: Toxicity in carrageenan-challenged AKR mouse up to 0.5 mmol/kg dosed intradermally. Conditions: in vivo, other. The format is organism-based.

Chain of Prostaglandin G/H synthase 1 (Homo sapiens) (P23219 whole entry): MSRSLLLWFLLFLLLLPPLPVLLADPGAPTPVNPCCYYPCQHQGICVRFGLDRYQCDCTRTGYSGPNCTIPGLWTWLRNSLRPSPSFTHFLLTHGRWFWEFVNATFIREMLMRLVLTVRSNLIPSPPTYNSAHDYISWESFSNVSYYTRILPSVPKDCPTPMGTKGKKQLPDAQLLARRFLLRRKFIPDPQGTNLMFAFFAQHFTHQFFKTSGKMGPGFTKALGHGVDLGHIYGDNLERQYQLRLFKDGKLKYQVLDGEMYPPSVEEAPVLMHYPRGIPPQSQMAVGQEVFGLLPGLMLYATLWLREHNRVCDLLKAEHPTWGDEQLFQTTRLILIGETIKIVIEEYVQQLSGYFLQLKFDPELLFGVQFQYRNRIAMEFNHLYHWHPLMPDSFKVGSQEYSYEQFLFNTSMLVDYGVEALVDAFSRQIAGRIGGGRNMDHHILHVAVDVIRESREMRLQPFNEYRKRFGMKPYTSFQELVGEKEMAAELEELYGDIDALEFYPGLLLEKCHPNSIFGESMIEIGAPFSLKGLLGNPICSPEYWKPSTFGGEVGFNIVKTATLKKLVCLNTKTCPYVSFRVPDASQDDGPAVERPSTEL

For `Cn1c2ccccc2c2cc(C3CC(c4cccs4)=NN3)ccc21` (stereo unspecified), the inhibition in series [1] worked out at 18.5%. In addition, the Selectivity ratio in the series filed under Homo sapiens came out at 2.61. The inhibition in vivo at 10 µmol/kg in the series with Mus musculus [2] was 42.2%. Also, the Activity in series [3] is 85.3%; in series [4], 81.1%; in series [5] it was 63.1%; in the series on Mus musculus [6] it was “Non-toxic”.

As for `Cn1c2ccccc2c2cc(C3CC(c4ccc(Cl)cc4)=NN3)ccc21` (stereo unspecified), the inhibition in series [1] stood at 10.2%. The Selectivity ratio in the series listed under Homo sapiens amounted to 1.24. Further, the Activity is 79.3% in series [3], 62.4% in series [4] and 55% in series [5].

In the case of `Cn1c2ccccc2c2cc(C3CC(c4ccccc4)=NN3)ccc21` (stereo unspecified), in series [1], the inhibition turned out to be 10.2%. Further, the Selectivity ratio in the series listed under Homo sapiens amounted to 2.16. The results for the Activity in series [3], in series [4] and in series [5] were 79.9%, 63.2% and 63.5%, respectively.

Regarding `COc1cc(OC)c(C2=NNC(c3ccc4c(c3)c3ccccc3n4C)C2)c(OC)c1` (stereo unspecified), the inhibition in series [1] amounted to 23.5%. Besides, the Selectivity ratio in the series listed under Homo sapiens stood at 3.69. Also, the inhibition in vivo at 10 µmol/kg in the series on Mus musculus [2] came out at 54.3%. In addition, the Activity is 86% in series [3], 70.4% in series [4], 74.3% in series [5] and “Non-toxic” in the series with Mus musculus [6].

For `O=C1O[C@H]([C@@H](O)CO)C(O)=C1O`, the Activity in series [3] stood at 91.5%; in series [4] it was 52%; in series [5], 88.3%.

For the compound `Cn1c2ccccc2c2cc(C3CC(c4ccc(Cl)c(Cl)c4)=NN3)ccc21` (stereo unspecified), in series [1], the inhibition was 12.2%. Moreover, the Selectivity ratio in the series filed under Homo sapiens worked out at 1.34. The values for the Activity in series [3], in series [4] and in series [5] were 87.4%, 61.4% and 65.1%, respectively.

`Cn1c2ccccc2c2cc(C3CC(c4ccc(Br)cc4)=NN3)ccc21` (stereo unspecified): the inhibition in series [1] is 87.4%. Moreover, the Selectivity ratio in the series listed under Homo sapiens is 1.02. Moreover, the Activity in series [3] turned out to be 80.6%; in series [4], 56.2%; in series [5], 57.5%.

Consider `Cn1c2ccccc2c2cc(C3CC(c4ccccn4)=NN3)ccc21` (stereo unspecified), for which the inhibition in series [1] was found to be 20.1%. Besides, in the series listed under Homo sapiens, the Selectivity ratio is 2.06. The Activity in series [3] was 72%; in series [4] it was 62.2%; in series [5], 54.8%.

For `Cn1c2ccccc2c2cc(C3CC(c4ccc(Cl)cc4Cl)=NN3)ccc21` (stereo unspecified), in series [1], the inhibition worked out at 24.1%. The Selectivity ratio in the series filed under Homo sapiens came to 1.68. Further, the values for the Activity in series [3], in series [4] and in series [5] were 92.1%, 81.7% and 69.3%, respectively.

As to `Cn1c2ccccc2c2cc(C3CC(c4ccc([N+](=O)[O-])cc4)=NN3)ccc21` (stereo unspecified), the inhibition in series [1] is 14.2%. The Selectivity ratio in the series filed under Homo sapiens stood at 1.3. Moreover, the Activity in series [3] worked out at 81.1%; in series [4], 65.1%; in series [5], 64.8%.

On to `COc1ccc(C2=NNC(c3ccc4c(c3)c3ccccc3n4C)C2)cc1` (stereo unspecified), for which the inhibition in series [1] is 20.6%. For the same compound, in the series filed under Homo sapiens, the Selectivity ratio was 4.06. For the same compound, the inhibition in vivo at 10 µmol/kg in the series with Mus musculus [2] was determined as 51.4%. Besides, the Activity is 80.8% in series [3], 56.2% in series [4], 58.2% in series [5] and “Non-toxic” in the series on Mus musculus [6].

As for `Cn1c2ccccc2c2cc(C3CC(c4ccc(F)c(F)c4)=NN3)ccc21` (stereo unspecified), the inhibition in series [1] amounted to 90.8%. Besides, the Selectivity ratio in the series filed under Homo sapiens was 0.22. The results for the Activity in series [3], in series [4] and in series [5] were 79.8%, 69.4% and 63.2%, respectively.

With `Cn1c2ccccc2c2cc(C3CC(c4ccc(F)cc4)=NN3)ccc21` (stereo unspecified), in series [1], the inhibition came out at 46.2%. Besides, the Selectivity ratio in the series listed under Homo sapiens worked out at 0.49. The Activity was determined as 79.3% in series [3], 45.6% in series [4] and 54.6% in series [5].

As for `Cn1c2ccccc2c2cc(C3CC(c4cc(Cl)ccc4Cl)=NN3)ccc21` (stereo unspecified), in series [1], the inhibition worked out at 8.85%. The Selectivity ratio in the series filed under Homo sapiens is 1.14. Also, the Activity in series [3] came to 91.7%; in series [4] it was 86.3%; in series [5], 78.6%.

For `Cn1c2ccccc2c2cc(C3CC(c4ccc(F)cc4F)=NN3)ccc21` (stereo unspecified), the inhibition in series [1] was 10.4%. Moreover, the Selectivity ratio in the series listed under Homo sapiens stood at 2.58. The Activity in series [3] worked out at 83.8%; in series [4], 63.2%; in series [5], 60.2%.

As for `COc1ccc(C2=NNC(c3ccc4c(c3)c3ccccc3n4C)C2)cc1OC` (stereo unspecified), the inhibition in series [1] came out at 24.1%. For the same compound, the Selectivity ratio in the series filed under Homo sapiens was determined as 3.66. Besides, in the series with Mus musculus [2], the inhibition in vivo at 10 µmol/kg was 60.3%. Besides, the Activity in series [3] was 84%; in series [4] it was 69.4%; in series [5], 69.3%; with Mus musculus [6] it was “Non-toxic”.

What is called inhibition is the relative decrease from the control value, in per cent. The term inhibition in vivo denotes the drop in the measured response relative to a control, in per cent.
